PubChem BioAssay
Inconclusive results are not listed.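 How the source made its calls, unless noted: active means viability at or below 27.92% in each of two runs, the all-compound median minus 4 SD; inconclusive means no clear call, values can overlap the other calls; inactive means the rest.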

Legend:
[1] = S. cerevisiae growth inhibition in permissive medium (OD615), pilot counter-assay for S. cerevisiae lifespan shortening project, permissive growth control (AID 705;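 active means growth inhibition above 25% in both replicates, a cutoff set 3 SD above the mean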); conditions: OD615, 24 h, at 10 µM, active compounds read high
Summary of the method: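 System – S. cerevisiae with engineered DeaD lifespan system · Buffer or medium – SC raffinose/galactose permissive medium · Schedule – cells pre-grown 4 h, then 24 h compound exposure, 30 °C humidified · Technique – culture turbidity as optical density at 615 nm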

[2] = S. cerevisiae growth inhibition in restrictive medium, OD615, pilot screen, restrictive growth control, yeast lifespan reduction project (AID 706;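 active means growth inhibition above a set limit, 3 SD over mean compound inhibition, in both replicates, cut at about 43% in these data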;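 further: modified DeaD lifespan yeast strain shifted to restrictive glucose medium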); conditions: OD615, 48 h, at 10 µM, active compounds read high
Summary of the method: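 Material: engineered S. cerevisiae DeaD strain / Medium: glucose-based CSMM-D restrictive medium / Compound: single dose of 10 µM compound final, 0.25% DMSO / Timing: 4 h pre-incubation, 48 h exposure at 30 °C / Technique: OD615 absorbance reading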

[3] = doxorubicin toxicity protection in MRP-1 cells – H69AR cells, CellTiter-Glo, duplicate, MRP-1 activator project, pilot screen (AID 807;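 active means viability increase at or above a cutoff of the median across tested compounds plus 3 SD, cut at about 8.5% in these data, passing the limit was not always enough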;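 further: compound pretreatment 18-22 h then 72 h combined with doxorubicin; 0% = doxorubicin alone and 100% = vehicle without doxorubicin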); conditions: H69AR viability with doxorubicin, CellTiter-Glo luminescence; at 10 µM; active compounds read high
[4] = viability of HCT116 without oncogenic beta-catenin – human colon tumor cells, pilot screen (AID 823;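 active means cell viability at or below a set limit in both duplicate runs, the limit being the all-compound median minus 4 SD, cut at about 23% in these data, passing the limit was not always enough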;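 further: 0% = wells killed by 20 µM Hyamine and 100% = untreated DMSO cell wells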); conditions: HCT116 beta-catenin knockout viability, CellTiter-Glo, 60 h; at 10 µM; active compounds read low
[5] = viability of PTEN-null HCT116 cells – cell-based, HCT116 clonal line, CellTiter-Glo, pilot screen (AID 824); conditions: HCT116 PTEN-deleted viability, 60 h, at 10 µM, active compounds read low;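 further: 0% = 20 µM Hyamine control and 100% = vehicle cell control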
[6] = RAM pathway blockade in budding yeast – dse1pr::URA3 reporter, 5-FOA selection, pilot screen (AID 869;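 active means inhibition over a set limit, the all-compound mean plus 3 SD, in both replicate runs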;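 further: 0% = DMSO wells with no growth and 100% = 10 µM 1-NA-PP1 with full growth; RAM network block rescues cells from 5-FOA so hits raise OD615 growth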); conditions: S. cerevisiae dse1pr::URA3 5-FOA growth, OD615, 2 d; at 10 µM; active compounds read high; strain carries analog-sensitive mutant Cbk1 kinase
[7] = RAM signaling pathway blockade in yeast – S. cerevisiae, Pdr1DBD-CYC8 efflux-inhibited sensitized strain, primary screen (AID 1298;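 active means RAM network inhibition above 8.4% in each of two replicates, 3 SD over the compound average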;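 further: 0% = DMSO untreated cells without growth and 100% = 10 µM 1-NA-PP1 full growth; higher means more yeast growth rescued from 5-FOA killing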); conditions: S. cerevisiae cbk1-as DSE1-URA3 strain, 5-FOA growth OD615, 2 d; at 50 µM; active compounds read high

O=C(CSc1nnc(-c2cccs2)o1)N1CCCCC1
inactive: growth inhibition [1] -2.25% | growth inhibition [2] 11.9% | viability increase [3] 2.11% | viability [4] 104% | viability [5] 115% | inhibition [6] 1.31% | RAM network inhibition [7] 1.38%

Cc1cc(C)nc(NS(=O)(=O)c2ccc(NC(=O)C3CC(=O)N(c4ccccc4)C3)cc2)n1 (configuration not stated)
inactive: growth inhibition [1] -4.82% | growth inhibition [2] 7.38% | viability increase [3] 1.33% | viability [4] 104% | viability [5] 100% | inhibition [6] 1.81% | RAM network inhibition [7] 3.68%

CCOc1cc(-c2nc(-c3ccncc3)no2)cc(OCC)c1OCC
inactive: growth inhibition [1] -5.04% | growth inhibition [2] -6.19% | viability increase [3] -5.6% | viability [4] 60.1% | viability [5] 65% | inhibition [6] 1.08% | RAM network inhibition [7] 5.16%

COc1ccc(N2CSC3=C(C#N)C(c4cccc(OC)c4OC)CC(=O)N3C2)cc1 (configuration not stated)
inactive: growth inhibition [1] -1.74% | growth inhibition [2] 26.5% | viability increase [3] -4.01% | viability [4] 95.6% | viability [5] 92.6% | inhibition [6] 1.48% | RAM network inhibition [7] 3.83%

COc1cc2c(cc1OC)CN(S(C)(=O)=O)CC2
inactive: growth inhibition [1] -0.905% | growth inhibition [2] -20.7% | viability increase [3] -2.27% | viability [4] 110% | viability [5] 94.7% | inhibition [6] 1.33% | RAM network inhibition [7] 1.26%

CCSCCOC(=O)C1=C(C)NC(=O)NC1c1ccc2c(c1)OCO2 (configuration not stated)
inactive: growth inhibition [1] 3.31% | growth inhibition [2] 3.72% | viability increase [3] -1.35% | viability [4] 94.3% | viability [5] 94.5% | inhibition [6] 2.05% | RAM network inhibition [7] 0.41%

O=C(NCCCc1ccccc1)c1ccncc1
inactive: growth inhibition [1] 1.08% | growth inhibition [2] 0.81% | viability increase [3] -0.23% | viability [4] 98.4% | viability [5] 99.4% | inhibition [6] 0.45% | RAM network inhibition [7] 6.46%

COC(=O)c1ccc(NC(=O)c2cnc3scc(C)n3c2=O)cc1
inactive: growth inhibition [1] -9.29% | growth inhibition [2] -13.3% | viability increase [3] 1.67% | viability [4] 101% | viability [5] 95.8% | inhibition [6] 0.345% | RAM network inhibition [7] 2.36%

COc1ccc(NC(=O)N(Cc2ccc(C)cc2)Cc2ccccn2)c(OC)c1
inactive: growth inhibition [1] -3.04% | growth inhibition [2] 7.11% | viability increase [3] -1.9% | viability [4] 91% | viability [5] 96% | inhibition [6] 0.455% | RAM network inhibition [7] 4.18%

COc1ccc(-c2cc3ccccc3n2CC(O)CN2CCN(CCO)CC2)cc1 (configuration not stated)
inactive: growth inhibition [1] -6.33% | growth inhibition [2] -2.77% | viability increase [3] -3.91% | viability [4] 80.3% | viability [5] 86% | inhibition [6] 0.72% | RAM network inhibition [7] 4.23%

O=C(NCCC1=CCCCC1)NC1CCCCC1
inactive: growth inhibition [1] -7.04% | growth inhibition [2] 8.29% | viability increase [3] -0.3% | viability [4] 87.2% | viability [5] 87.3% | inhibition [6] 1.33% | RAM network inhibition [7] 5.84%

O=C(Cn1ncc2c(=O)oc3ccccc3c21)NCCN1CCN(c2ccccc2F)CC1
inactive: growth inhibition [1] 1.82% | growth inhibition [2] -16.2% | viability increase [3] -0.78% | viability [4] 92.8% | viability [5] 91.5% | inhibition [6] 0.705% | RAM network inhibition [7] 1.34%

CN1C(=O)CS(=O)c2ccc(C(=O)NC3CC3)cc21 (configuration not stated)
inactive: growth inhibition [1] 1.7% | growth inhibition [2] -0.875% | viability increase [3] -2.2% | viability [4] 99.4% | viability [5] 95.4% | inhibition [6] 2.25% | RAM network inhibition [7] -1.59%

CC(=O)N1CCc2cc(S(=O)(=O)Nc3ccccc3N3CCN(C)CC3)ccc21
inactive: growth inhibition [1] -7.73% | growth inhibition [2] -1.75% | viability increase [3] -1.49% | viability [4] 94.8% | viability [5] 85.8% | inhibition [6] 1.71% | RAM network inhibition [7] 0.62%

CCc1ccc(C2N(c3ccc(OC)cc3)C(=O)C3CCCN32)cc1 (configuration not stated)
inactive: growth inhibition [1] 2.83% | growth inhibition [2] -2.37% | viability increase [3] -1.6% | viability [4] 95.3% | viability [5] 101% | inhibition [6] 0.83% | RAM network inhibition [7] 0.23%

COc1ccc(Nc2nc(C)cc(C)c2C#N)cc1OC
inactive: growth inhibition [1] -2.02% | growth inhibition [2] 5.43% | viability increase [3] 1.79% | viability [4] 107% | viability [5] 107% | inhibition [6] 0.715% | RAM network inhibition [7] 1.79%

CC1Cc2ccccc2N1C(=O)Cn1cnc2ccccc2c1=O (configuration not stated)
inactive: growth inhibition [1] 3.42% | growth inhibition [2] -17.3% | viability increase [3] 0.12% | viability [4] 99.4% | viability [5] 93.3% | inhibition [6] -0.455% | RAM network inhibition [7] -0.47%

O=S(=O)(NC1CCCCC1)c1cccc(-c2nnc(-c3ccccc3)o2)c1
inactive: growth inhibition [1] -12.2% | growth inhibition [2] -20.6% | viability increase [3] 0.12% | viability [4] 88.7% | viability [5] 81.2% | inhibition [6] 0.285% | RAM network inhibition [7] 3.44%

CCN(CC)CCNC(=O)Cn1nc(Cc2cccnc2)c2ccccc2c1=O
inactive: growth inhibition [1] -3.85% | growth inhibition [2] -2.59% | viability increase [3] -0.86% | viability [4] 95.7% | viability [5] 97.7% | inhibition [6] -0.35% | RAM network inhibition [7] 1.23%

CC(=O)N1CCc2cc(C(=O)CN3CCN(c4ccccc4F)CC3)ccc21
inactive: growth inhibition [1] -7.16% | growth inhibition [2] -7.33% | viability increase [3] -3.19% | viability [4] 93.7% | viability [5] 88% | inhibition [6] 2.17% | RAM network inhibition [7] 2.34%

Cc1ccc(O)c(-c2cc(C(F)(F)C(F)F)[nH]n2)c1
inactive: growth inhibition [1] -5.95% | growth inhibition [2] -19.7% | viability increase [3] -4.24% | viability [4] 97.1% | viability [5] 87.3% | inhibition [6] 0.725% | RAM network inhibition [7] 3.84%

CC1CCN(c2nnc(N3CCC(C)CC3)c3ccccc23)CC1
inactive: growth inhibition [1] -19.1% | growth inhibition [2] -14.8% | viability increase [3] -3.17% | viability [4] 84% | viability [5] 81.8% | inhibition [6] 1.98% | RAM network inhibition [7] 4.58%

O=C(c1ccccc1)c1ccc(OC(=O)N2CCOCC2)cc1
inactive: growth inhibition [1] -7.92% | growth inhibition [2] 4.65% | viability increase [3] 1.36% | viability [4] 109% | viability [5] 90.7% | inhibition [6] 1.49% | RAM network inhibition [7] 8.53%

O=C(Nc1nccs1)C1CCCN(S(=O)(=O)c2cccc3cccnc23)C1 (configuration not stated)
inactive: growth inhibition [1] -3.46% | growth inhibition [2] 11.8% | viability increase [3] -1.85% | viability [4] 71.2% | viability [5] 68.6% | inhibition [6] 1.6% | RAM network inhibition [7] 4.95%

CC(=O)c1ccc(NC(=O)C2CCCN2S(=O)(=O)c2ccc(F)cc2)cc1 (configuration not stated)
inactive: growth inhibition [1] -5.81% | growth inhibition [2] 0.06% | viability increase [3] 0.59% | viability [4] 98.5% | viability [5] 96.2% | inhibition [6] 2.9% | RAM network inhibition [7] 1.64%

COc1ccc(OC)c(NC(=O)NC2(C(F)(F)F)Oc3ccccc3O2)c1
inactive: growth inhibition [1] -4.07% | growth inhibition [2] 0.635% | viability increase [3] -6.83% | viability [4] 54.9% | viability [5] 71.5% | inhibition [6] 0.25% | RAM network inhibition [7] 4.64%

O=C1c2ccccc2C(Nc2ccc3c(c2)OCO3)N1Cc1ccco1 (configuration not stated)
inactive: growth inhibition [1] 5.28% | growth inhibition [2] -10.7% | viability increase [3] -4.48% | viability [4] 78% | viability [5] 73.3% | inhibition [6] 1.98% | RAM network inhibition [7] 2.26%

CCN(CCNC(=O)CCCn1nc(C)n2c(cc3sccc32)c1=O)c1ccccc1
inactive: growth inhibition [1] -7.8% | growth inhibition [2] -4.82% | viability increase [3] 1.17% | viability [4] 97.2% | viability [5] 93% | inhibition [6] -0.2% | RAM network inhibition [7] 6.63%

CCOC(=O)c1[nH]c(C)c(C(=O)NCCN2CCOCC2)c1C
inactive: growth inhibition [1] -3.9% | growth inhibition [2] -8.41% | viability increase [3] -1.39% | viability [4] 103% | viability [5] 97.7% | inhibition [6] 0.85% | RAM network inhibition [7] -0.87%

Cc1cc(C)nc(SCCn2c(N3CCC(C)CC3)nc3c2c(=O)n(C)c(=O)n3C)n1
inactive: growth inhibition [1] -3.83% | growth inhibition [2] 0.625% | viability increase [3] 1.09% | viability [4] 99.9% | viability [5] 97.3% | inhibition [6] 1.71% | RAM network inhibition [7] 1.91%

O=C1CCCCCN1CP(=O)(O)CCc1ccccc1
inactive: growth inhibition [1] -5.01% | growth inhibition [2] -0.455% | viability increase [3] -0.2% | viability [4] 100% | viability [5] 104% | inhibition [6] 1.19% | RAM network inhibition [7] 0.42%

O=C(Nc1ccc(Cl)cn1)c1cccc(F)c1
inactive: growth inhibition [1] -8.65% | growth inhibition [2] 3.83% | viability increase [3] -5.84% | viability [4] 37% | viability [5] 33.9% | inhibition [6] 0.27% | RAM network inhibition [7] 1.17%

O=C(NCc1ccco1)C1c2ccccc2Oc2ccccc21
inactive: growth inhibition [1] -6.75% | growth inhibition [2] 6.04% | viability increase [3] -5.24% | viability [4] 83.8% | viability [5] 88.4% | inhibition [6] 0.12% | RAM network inhibition [7] 3.94%

C=CCn1cc(C(=O)NCCCOC)c(=O)c2cc(S(=O)(=O)N3CCC(C)CC3)ccc21
inactive: growth inhibition [1] -10.6% | growth inhibition [2] -19.6% | viability increase [3] -3.54% | viability [4] 96.7% | viability [5] 87% | inhibition [6] 1.56% | RAM network inhibition [7] -0.52%

COCCOC(=O)C1=C(C)NC2=C(C(=O)CC(C)(C)C2)C1c1ccc2c(c1)OCO2 (configuration not stated)
inactive: growth inhibition [1] -5.88% | growth inhibition [2] -4.59% | viability increase [3] -1.42% | viability [4] 92.9% | viability [5] 87.4% | inhibition [6] 0.175% | RAM network inhibition [7] 2.6%

COc1cccc(-c2cc(C(F)(F)F)nc(N3CCOCC3)n2)c1
inactive: growth inhibition [1] -4.32% | growth inhibition [2] -9.04% | viability increase [3] 0.16% | viability [4] 73.5% | viability [5] 77.8% | inhibition [6] 1.38% | RAM network inhibition [7] 6.83%
